Values after ≈ are worked out from the molar mass of the structure shown. Starred links: 1 amine or outer side, 2 acyl side, 3 side chain; linkers in the order of their positions; H or OH if unused. Positions of bridges follow the written chain, without caps; N, C: chain ends. Non-standard residues stand in square brackets, D forms with d. Residues, ends and D or L forms follow the SMILES beside them. *: point of attachment. pTerphenylCO(4''-OnC5H11) = CCCCCOc1ccc(-c2ccc(-c3ccc(C(=O)*)cc3)cc2)cc1; Orn(4R-OH,5R-OH) = O=C([C@H](C[C@@H](O)[C@@H](O)N[*:3])N[*:1])[*:2]; hTyr(3S-OH,4S-OH) = N[C@H](C(=O)O)[C@H](O)[C@@H](O)c1ccc(O)cc1; Pro(3S-OH,4S-Me) = C[C@H]1CN[C@H](C(=O)O)[C@H]1O; Hyp = O=C(O)[C@@H]1C[C@@H](O)CN1
Columns and labels:
[1] = biological target: 1,3-beta-glucan synthase component FKS1 (Candida glabrata, UniProt E2GKZ4, D632E); experiment: Inhibition of Candida glabrata isolate 3169 1,3-beta-D-glucan synthase Fks1p D632E mutant/wild type Fks2p; design: species or system Nakaseomyces glabratus
Method in brief: (§1)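 Cells grown in YPD broth at 35°C with vigorous shaking to early stationary phase. Membrane protein extracted and glucan synthase partially purified by product entrapment. Filtration polymerization assay measured [3H]glucose incorporation into product, started by adding enzyme. Echinocandin serial dilutions spanned 0.01–10,000 ng/ml, with 1% DMSO controls for anidulafungin. IC50 from variable-slope sigmoidal fit.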

[2] = tested on: Nakaseomyces glabratus; experiment: Antifungal activity against Candida glabrata isolate 42997 expressing Fks1p F625S mutant and wild type Fks2p by CLSI method in presence of 50% human serum; assay type: functional
Method in brief: (§2)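 Broth microdilution MIC per CLSI M27-A3 in RPMI 1640 supplemented with 50% serum. Caspofungin and micafungin stocks in sterile water; anidulafungin stock in 100% DMSO; stocks kept at −86°C.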

[3] = tested on: Nakaseomyces glabratus; experiment: Antifungal activity against Candida glabrata isolate 42971 expressing Fks1p D632Y mutant and Fks2p R1377STOP mutant by CLSI method; assay type: functional
Method in brief: (§3)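 Broth microdilution MIC per CLSI M27-A3 in RPMI 1640 medium without serum. Caspofungin and micafungin stocks in sterile water; anidulafungin stock in 100% DMSO; stocks kept at −86°C.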

[4] = tested on: Nakaseomyces glabratus; experiment: Antifungal activity against Candida glabrata ATCC 90030 expressing wild type Fks1p and Fks2p by CLSI method; assay type: functional
Method in brief: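 Broth microdilution MIC per CLSI M27-A3 in RPMI 1640 medium, also run in RPMI 1640 with 50% serum. Wild-type control strain. Caspofungin and micafungin dissolved in sterile distilled water and anidulafungin in 100% DMSO; stock solutions stored at −86°C. Geometric means used to compare MICs.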

[5] = tested on: Nakaseomyces glabratus; experiment: Antifungal activity against Candida glabrata isolate 31498 expressing wild type Fks1p and Fks2p F659 deletion mutant by CLSI method in presence of 50% human serum; assay type: functional; method in brief: as §2
[6] = tested on: Nakaseomyces glabratus; experiment: Antifungal activity against Candida glabrata isolate 31498 expressing wild type Fks1p and Fks2p F659 deletion mutant by CLSI method; assay type: functional; method in brief: as §3
[7] = tested on: Nakaseomyces glabratus; experiment: Antifungal activity against Candida glabrata isolate 42997 expressing Fks1p F625S mutant and wild type Fks2p by CLSI method; assay type: functional; method in brief: as §3
[8] = tested on: Nakaseomyces glabratus; experiment: Antifungal activity against Candida glabrata isolate 42031 expressing wild type Fks1p and Fks2p D666E mutant by CLSI method in presence of 50% human serum; assay type: functional; method in brief: as §2
[9] = biological target: 1,3-beta-glucan synthase (Candida glabrata, UniProt F5BCZ9, P667T); experiment: Inhibition of Candida glabrata isolate 51916 1,3-beta-D-glucan synthase wild type Fks1p/Fks2p P667T mutant; design: species or system Nakaseomyces glabratus; method in brief: as §1
[10] = tested on: Nakaseomyces glabratus; experiment: Antifungal activity against Candida glabrata isolate 3169 expressing Fks1p D632E mutant and wild type Fks2p by CLSI method in presence of 50% human serum; assay type: functional; method in brief: as §2
[11] = Inhibition of Candida glabrata isolate 218 wild type 1,3-beta-D-glucan synthase; design: species or system Nakaseomyces glabratus; method in brief: as §1
[12] = tested on: Nakaseomyces glabratus; experiment: Antifungal activity against Candida glabrata isolate 41400 expressing wild type Fks1p and Fks2p D666G mutant by CLSI method; assay type: functional; method in brief: as §3
[13] = biological target: 1,3-beta-glucan synthase (Candida glabrata, UniProt F5BCZ9, D666E); experiment: Inhibition of Candida glabrata isolate 42031 1,3-beta-D-glucan synthase wild type Fks1p/Fks2p D666E mutant; design: species or system Nakaseomyces glabratus; method in brief: as §1
[14] = tested on: Nakaseomyces glabratus; experiment: Antifungal activity against Candida glabrata isolate 218 expressing wild type Fks1p and Fks2p by CLSI method in presence of 50% human serum; assay type: functional; method in brief: as §2
[15] = tested on: Nakaseomyces glabratus; experiment: Antifungal activity against Candida glabrata isolate 234 expressing wild type Fks1p and Fks2p F659V mutant by CLSI method in presence of 50% human serum; assay type: functional; method in brief: as §2
[16] = biological target: 1,3-beta-glucan synthase (Candida glabrata, UniProt F5BCZ9, F659V); experiment: Inhibition of Candida glabrata isolate 234 1,3-beta-D-glucan synthase wild type Fks1p/Fks2p F659V mutant; design: species or system Nakaseomyces glabratus; method in brief: as §1
[17] = tested on: Nakaseomyces glabratus; experiment: Antifungal activity against Candida glabrata isolate 41026 expressing wild type Fks1p and Fks2p F659S mutant by CLSI method in presence of 50% human serum; assay type: functional; method in brief: as §2
[18] = Inhibition of Candida glabrata isolate 3168 wild type 1,3-beta-D-glucan synthase; design: species or system Nakaseomyces glabratus; method in brief: as §1
[19] = tested on: Nakaseomyces glabratus; experiment: Antifungal activity against Candida glabrata isolate 3169 expressing Fks1p D632E mutant and wild type Fks2p by CLSI method; assay type: functional; method in brief: as §3
[20] = tested on: Nakaseomyces glabratus; experiment: Antifungal activity against Candida glabrata isolate 3830 expressing wild type Fks1p and Fks2p S663P mutant by CLSI method in presence of 50% human serum; assay type: functional; method in brief: as §2
[21] = tested on: Nakaseomyces glabratus; experiment: Antifungal activity against Candida glabrata isolate 21900 expressing Fks1p D632G mutant and wild type Fks2p by CLSI method in presence of 50% human serum; assay type: functional; method in brief: as §2
[22] = tested on: Nakaseomyces glabratus; experiment: Antifungal activity against Candida glabrata isolate 5416 expressing wild type Fks1p and Fks2p W1375L mutant by CLSI method; assay type: functional; method in brief: as §3
[23] = tested on: Nakaseomyces glabratus; experiment: Antifungal activity against Candida glabrata isolate 42971 expressing Fks1p D632Y mutant and Fks2p R1377STOP mutant by CLSI method in presence of 50% human serum; assay type: functional; method in brief: as §2
[24] = tested on: Nakaseomyces glabratus; experiment: Antifungal activity against Candida glabrata isolate 41026 expressing wild type Fks1p and Fks2p F659S mutant by CLSI method; assay type: functional; method in brief: as §3
[25] = tested on: Nakaseomyces glabratus; experiment: Antifungal activity against Candida glabrata isolate 218 expressing wild type Fks1p and Fks2p by CLSI method; assay type: functional; method in brief: as §3
[26] = biological target: 1,3-beta-glucan synthase (Candida glabrata, UniProt F5BCZ9, D666G); experiment: Inhibition of Candida glabrata isolate 41400 1,3-beta-D-glucan synthase wild type Fks1p/Fks2p D666G mutant; design: species or system Nakaseomyces glabratus; method in brief: as §1
[27] = tested on: Nakaseomyces glabratus; experiment: Ratio of IC50 for Candida glabrata wild type 1,3-beta-glucan synthase to IC50 for Candida glabrata 1,3-beta-glucan synthase mutant
[28] = tested on: Nakaseomyces glabratus; experiment: Antifungal activity against Candida glabrata isolate 5416 expressing wild type Fks1p and Fks2p W1375L mutant by CLSI method in presence of 50% human serum; assay type: functional; method in brief: as §2
[29] = biological target: 1,3-beta-glucan synthase (Candida glabrata, UniProt F5BCZ9, W1375L); experiment: Inhibition of Candida glabrata isolate 5416 1,3-beta-D-glucan synthase wild type Fks1p/Fks2p W1375L mutant; design: species or system Nakaseomyces glabratus; method in brief: as §1
[30] = tested on: Nakaseomyces glabratus; experiment: Antifungal activity against Candida glabrata isolate 42031 expressing wild type Fks1p and Fks2p D666E mutant by CLSI method; assay type: functional; method in brief: as §3
[31] = tested on: Nakaseomyces glabratus; experiment: Antifungal activity against Candida glabrata isolate 41400 expressing wild type Fks1p and Fks2p D666G mutant by CLSI method in presence of 50% human serum; assay type: functional; method in brief: as §2
[32] = Inhibition of Candida glabrata isolate 31498 1,3-beta-D-glucan synthase wild type Fks1p/Fks2p F659 deletion mutant; design: species or system Nakaseomyces glabratus; method in brief: as §1
[33] = tested on: Nakaseomyces glabratus; experiment: Antifungal activity against Candida glabrata isolate 51916 expressing wild type Fks1p and Fks2p P667T mutant by CLSI method; assay type: functional; method in brief: as §3
[34] = biological target: 1,3-beta-glucan synthase component FKS1 (Candida glabrata, UniProt E2GKZ4, D632G); experiment: Inhibition of Candida glabrata isolate 21900 1,3-beta-D-glucan synthase Fks1p D632G mutant/wild type Fks2p; design: species or system Nakaseomyces glabratus; method in brief: as §1
1,3-beta-glucan synthase component FKS1 (Candida glabrata, UniProt E2GKZ4, D632G), sequence (E2GKZ4 entry or part of it D632G): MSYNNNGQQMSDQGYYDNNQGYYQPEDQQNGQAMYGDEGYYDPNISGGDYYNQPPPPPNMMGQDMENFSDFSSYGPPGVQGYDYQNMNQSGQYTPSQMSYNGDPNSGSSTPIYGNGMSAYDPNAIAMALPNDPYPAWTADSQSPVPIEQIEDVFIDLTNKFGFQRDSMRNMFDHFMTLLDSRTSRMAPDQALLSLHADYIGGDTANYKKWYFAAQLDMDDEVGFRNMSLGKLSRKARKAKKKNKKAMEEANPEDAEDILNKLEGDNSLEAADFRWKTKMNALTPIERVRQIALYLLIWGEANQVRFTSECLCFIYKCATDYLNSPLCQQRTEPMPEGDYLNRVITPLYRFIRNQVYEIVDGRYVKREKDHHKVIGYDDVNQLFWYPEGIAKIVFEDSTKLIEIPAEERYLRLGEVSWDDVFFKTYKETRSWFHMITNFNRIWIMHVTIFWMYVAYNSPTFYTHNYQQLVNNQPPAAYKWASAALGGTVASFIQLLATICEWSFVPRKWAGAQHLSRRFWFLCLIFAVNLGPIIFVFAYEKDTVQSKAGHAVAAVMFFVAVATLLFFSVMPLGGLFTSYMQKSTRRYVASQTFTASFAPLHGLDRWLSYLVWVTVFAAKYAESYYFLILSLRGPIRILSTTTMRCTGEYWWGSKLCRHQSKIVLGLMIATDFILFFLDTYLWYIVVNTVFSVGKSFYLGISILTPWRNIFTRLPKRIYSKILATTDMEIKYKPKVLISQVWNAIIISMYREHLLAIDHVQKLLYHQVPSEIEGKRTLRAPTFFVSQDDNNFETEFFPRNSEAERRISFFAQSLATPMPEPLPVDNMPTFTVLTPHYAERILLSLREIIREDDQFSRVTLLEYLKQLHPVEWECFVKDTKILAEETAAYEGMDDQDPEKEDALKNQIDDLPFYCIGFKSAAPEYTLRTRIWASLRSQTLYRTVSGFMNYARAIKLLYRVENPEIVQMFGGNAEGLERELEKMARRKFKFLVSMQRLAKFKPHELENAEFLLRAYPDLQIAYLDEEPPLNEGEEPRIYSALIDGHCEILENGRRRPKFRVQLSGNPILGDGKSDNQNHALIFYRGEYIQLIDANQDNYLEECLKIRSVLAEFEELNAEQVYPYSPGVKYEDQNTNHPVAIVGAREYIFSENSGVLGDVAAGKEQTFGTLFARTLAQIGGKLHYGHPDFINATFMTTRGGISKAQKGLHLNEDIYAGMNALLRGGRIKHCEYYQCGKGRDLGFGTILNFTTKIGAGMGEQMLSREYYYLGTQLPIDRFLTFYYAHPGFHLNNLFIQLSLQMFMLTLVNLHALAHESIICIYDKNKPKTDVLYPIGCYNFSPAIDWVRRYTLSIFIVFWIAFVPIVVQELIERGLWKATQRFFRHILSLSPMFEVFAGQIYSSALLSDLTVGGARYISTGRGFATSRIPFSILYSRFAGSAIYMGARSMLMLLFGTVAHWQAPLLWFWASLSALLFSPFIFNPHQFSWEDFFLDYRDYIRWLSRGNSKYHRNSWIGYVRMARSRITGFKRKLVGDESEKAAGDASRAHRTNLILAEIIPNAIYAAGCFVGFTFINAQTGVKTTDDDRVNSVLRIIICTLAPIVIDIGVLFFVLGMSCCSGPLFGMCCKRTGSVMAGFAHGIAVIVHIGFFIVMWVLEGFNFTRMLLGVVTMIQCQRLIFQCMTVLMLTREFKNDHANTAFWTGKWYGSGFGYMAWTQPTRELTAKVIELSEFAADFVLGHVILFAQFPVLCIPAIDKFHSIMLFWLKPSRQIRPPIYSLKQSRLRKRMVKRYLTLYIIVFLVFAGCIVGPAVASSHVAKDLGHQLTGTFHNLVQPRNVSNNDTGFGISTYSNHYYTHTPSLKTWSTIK

1,3-beta-glucan synthase (Candida glabrata, UniProt F5BCZ9, F659V), sequence (F5BCZ9 entry or part of it F659V): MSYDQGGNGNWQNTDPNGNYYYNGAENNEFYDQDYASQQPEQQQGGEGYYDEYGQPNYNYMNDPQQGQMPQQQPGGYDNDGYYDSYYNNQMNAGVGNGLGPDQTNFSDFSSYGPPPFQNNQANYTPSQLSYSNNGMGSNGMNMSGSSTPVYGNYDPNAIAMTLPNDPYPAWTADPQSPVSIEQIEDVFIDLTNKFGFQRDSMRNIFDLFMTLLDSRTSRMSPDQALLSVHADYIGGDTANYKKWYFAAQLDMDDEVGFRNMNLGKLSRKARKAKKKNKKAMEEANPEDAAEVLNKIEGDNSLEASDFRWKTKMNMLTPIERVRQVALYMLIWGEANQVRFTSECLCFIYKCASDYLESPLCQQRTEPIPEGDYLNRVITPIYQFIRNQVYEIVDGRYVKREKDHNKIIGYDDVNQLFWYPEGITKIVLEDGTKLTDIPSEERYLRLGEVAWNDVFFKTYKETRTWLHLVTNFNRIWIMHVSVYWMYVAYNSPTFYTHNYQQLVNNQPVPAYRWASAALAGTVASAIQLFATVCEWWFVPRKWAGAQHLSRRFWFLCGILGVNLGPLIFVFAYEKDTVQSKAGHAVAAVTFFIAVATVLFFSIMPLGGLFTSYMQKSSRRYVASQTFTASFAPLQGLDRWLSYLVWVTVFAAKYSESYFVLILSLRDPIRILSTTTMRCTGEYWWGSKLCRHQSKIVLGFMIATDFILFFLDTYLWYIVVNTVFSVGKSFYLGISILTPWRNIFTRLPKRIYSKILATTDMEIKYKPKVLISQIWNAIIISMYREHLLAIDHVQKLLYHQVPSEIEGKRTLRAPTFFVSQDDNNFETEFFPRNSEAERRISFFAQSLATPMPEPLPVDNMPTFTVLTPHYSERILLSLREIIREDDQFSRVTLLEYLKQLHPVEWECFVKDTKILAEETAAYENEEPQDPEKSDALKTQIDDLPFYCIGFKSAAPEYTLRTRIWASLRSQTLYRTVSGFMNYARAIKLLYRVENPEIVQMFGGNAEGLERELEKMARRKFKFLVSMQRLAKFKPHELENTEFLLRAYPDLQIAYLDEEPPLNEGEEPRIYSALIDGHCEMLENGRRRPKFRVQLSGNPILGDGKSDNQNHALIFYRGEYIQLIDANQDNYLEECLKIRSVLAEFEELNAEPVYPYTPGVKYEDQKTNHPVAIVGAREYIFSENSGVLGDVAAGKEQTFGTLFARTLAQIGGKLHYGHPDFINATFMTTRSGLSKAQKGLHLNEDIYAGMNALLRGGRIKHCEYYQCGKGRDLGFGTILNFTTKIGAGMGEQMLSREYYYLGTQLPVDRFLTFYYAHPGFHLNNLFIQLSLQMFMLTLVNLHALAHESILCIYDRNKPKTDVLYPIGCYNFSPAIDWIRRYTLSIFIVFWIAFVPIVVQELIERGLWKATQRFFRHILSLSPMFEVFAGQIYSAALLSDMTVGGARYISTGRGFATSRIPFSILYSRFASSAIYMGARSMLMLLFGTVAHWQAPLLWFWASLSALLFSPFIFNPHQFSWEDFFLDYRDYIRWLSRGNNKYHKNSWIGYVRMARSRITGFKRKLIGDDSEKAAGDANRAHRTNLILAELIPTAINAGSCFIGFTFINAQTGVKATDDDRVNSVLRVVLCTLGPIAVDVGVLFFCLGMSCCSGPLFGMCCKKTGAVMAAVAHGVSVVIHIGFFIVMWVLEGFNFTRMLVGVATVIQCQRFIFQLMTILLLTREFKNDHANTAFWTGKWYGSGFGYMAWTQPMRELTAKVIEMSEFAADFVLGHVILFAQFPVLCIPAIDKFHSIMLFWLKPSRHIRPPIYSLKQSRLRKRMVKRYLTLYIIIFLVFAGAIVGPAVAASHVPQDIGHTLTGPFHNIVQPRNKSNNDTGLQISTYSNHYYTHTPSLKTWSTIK

## CCCCCOc1ccc(-c2ccc(-c3ccc(C(=O)N[C@H]4C[C@@H](O)[C@@H](O)NC(=O)[C@@H]5[C@@H](O)[C@@H](C)CN5C(=O)[C@H]([C@@H](C)O)NC(=O)[C@H]([C@H](O)[C@@H](O)c5ccc(O)cc5)NC(=O)[C@@H]5C[C@@H](O)CN5C(=O)[C@H]([C@@H](C)O)NC4=O)cc3)cc2)cc1 [ANIDULAFUNGIN] ({pTerphenylCO(4''-OnC5H11)}-[Orn(4R-OH,5R-OH)]T[Hyp][hTyr(3S-OH,4S-OH)]T[Pro(3S-OH,4S-Me)]; lactam 1-C)
[1]
  IC50: 133 nM
[2]
  MIC: 8 µg/mL
[3]
  MIC: 4 µg/mL (≈ 3.51 µM)
[4]
  MIC: 0.06 µg/mL (≈ 0.0526 µM)
[5]
  MIC: 8 µg/mL
[6]
  MIC: 2 µg/mL (≈ 1.75 µM)
[7]
  MIC: 2 µg/mL (≈ 1.75 µM)
[8]
  MIC: 4 µg/mL
[9]
  IC50: 87.3 nM
[10]
  MIC: 8 µg/mL
[11]
  IC50: 0.00125 µg/mL (≈ 0.0011 µM)
[12]
  MIC: 2 µg/mL (≈ 1.75 µM)
[13]
  IC50: 112 nM
[14]
  MIC: 0.5 µg/mL
[15]
  MIC: 8 µg/mL
[16]
  IC50: 75.9 nM
[17]
  MIC: 16 µg/mL
[18]
  IC50: 0.00158 µg/mL (≈ 0.00139 µM)
[19]
  MIC: 2 µg/mL (≈ 1.75 µM)
[20]
  MIC: 8 µg/mL
[21]
  MIC: 8 µg/mL
[22]
  MIC: 0.25 µg/mL (≈ 0.219 µM)
[23]
  MIC: 8 µg/mL
[24]
  MIC: 4 µg/mL (≈ 3.51 µM)
[25]
  MIC: 0.06 µg/mL (≈ 0.0526 µM)
[26]
  IC50: 154 nM
[27]
  Ratio IC50: 54
[28]
  MIC: 4 µg/mL
[29]
  IC50: 74.7 nM
[30]
  MIC: 1 µg/mL (≈ 0.877 µM)
[31]
  MIC: 8 µg/mL
[32]
  IC50: 0.16 µg/mL (≈ 0.14 µM)
[33]
  MIC: 1.59 µg/mL (≈ 1.39 µM)
[34]
  IC50: 89.3 nM
